Laboratory results from ChEMBL document CHEMBL1147233, “Chemistry and structure-activity relationship of HIV-1 integrase inhibitor integracide B and related natural products” (J Nat Prod, 2003).

Tests used:
[1] = molecular target: T1, Human immunodeficiency virus type 1 integrase (Human immunodeficiency virus 1, UniProt Q7ZJM1); assay: Inhibition of recombinant HIV1 integrase using unprocessed donor DNA by coupled assay
Outline: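 Unprocessed donor DNA and inhibitor incubated with recombinant integrase together for 30 min, then target DNA added; strand-transfer product measured. Final DMSO 10%. IC50 from serial 2-fold dilutions in duplicate or triplicate; values without error limits are the average of these.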

[2] = molecular target: T1, Human immunodeficiency virus type 1 integrase; assay: Inhibition of recombinant HIV1 integrase using preprocessed donor DNA treated after washing excess enzyme by strand transfer assay
Outline: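 Integrase preincubated with preprocessed donor DNA, unbound enzyme washed off, then target DNA and inhibitor added together. Strand transfer product measured. Final DMSO 10%. IC50 from serial 2-fold dilutions run in duplicate or triplicate; values without error limits are the average of these.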

[3] = tested on: Human immunodeficiency virus 1; assay: Antiviral activity against HIV1 infected in human H9 cells; format: functional; details: Human immunodeficiency virus 1, H9; read-out: CIC95
Outline: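 Multiple-cycle viral spread assay in HIV-1-infected H9 T-lymphoid cells; value is CIC95, the concentration giving >95% protection from viral infection.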

[4] = molecular target: Type II restriction enzyme EcoRI (Escherichia coli, UniProt P00642); assay: Inhibition of Escherichia coli ECOR1
[5] = Inhibition of DNAse
[6] = molecular target: T1, Human immunodeficiency virus type 1 integrase; assay: Inhibition of HIV1 integrase assessed as inhibition of 3'-end processing reaction
Outline: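 Specific 3′-end processing of LTR donor-sequence oligonucleotide substrates, run with […]. IC₅₀ values without error limits are the average of duplicate or triplicate data sets.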

T1 sequence (Q7ZJM1 whole entry): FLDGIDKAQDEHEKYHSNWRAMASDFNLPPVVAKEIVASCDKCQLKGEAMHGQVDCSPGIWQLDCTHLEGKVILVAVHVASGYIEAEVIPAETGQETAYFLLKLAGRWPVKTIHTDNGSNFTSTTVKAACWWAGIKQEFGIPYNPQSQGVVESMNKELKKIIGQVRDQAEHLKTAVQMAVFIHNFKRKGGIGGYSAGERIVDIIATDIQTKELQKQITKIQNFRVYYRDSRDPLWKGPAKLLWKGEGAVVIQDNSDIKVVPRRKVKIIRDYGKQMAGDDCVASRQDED
Sequence of Type II restriction enzyme EcoRI (P00642 whole entry): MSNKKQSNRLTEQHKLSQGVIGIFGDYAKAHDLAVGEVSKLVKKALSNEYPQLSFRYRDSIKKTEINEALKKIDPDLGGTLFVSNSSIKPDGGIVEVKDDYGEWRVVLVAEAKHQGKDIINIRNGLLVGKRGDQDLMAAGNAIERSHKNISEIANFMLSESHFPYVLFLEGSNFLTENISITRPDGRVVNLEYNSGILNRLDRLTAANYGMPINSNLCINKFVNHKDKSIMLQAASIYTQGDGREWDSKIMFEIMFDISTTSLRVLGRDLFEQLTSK

Row | Structure (SMILES) | IC50 [1] [µM] | IC50 [2] [µM] | IC95 [3] [µM] | IC50 [4] [µM] | IC50 [5] [µM] | IC50 [6] [µM]
1 | C=C(CC[C@@H](C)[C@H]1CC=C2C3=C([C@@H](O)[C@H](OC(C)=O)[C@@]21C)[C@@]1(C)C[C@@H](OC(=O)CCC(=O)O)[C@H](O)C(C)(C)[C@@H]1CC3)C(C)C | 3 | 12 | 6 | > 50 | > 50 | 
2 | C=C(CC[C@@H](C)[C@H]1CC=C2C3=C([C@@H](O)[C@H](OC(C)=O)[C@@]21C)[C@@]1(C)C[C@@H](OC(=O)CCC(=O)OC)[C@H](O)C(C)(C)[C@@H]1CC3)C(C)C | > 50 | > 50 |  | > 50 | > 50 | 
3 | C=C(CC[C@@H](C)[C@H]1CC=C2C3=C([C@@H](O)[C@H](OC(C)=O)[C@@]21C)[C@@]1(C)C[C@@H](OC(=O)CN)[C@H](OC(=O)CN)C(C)(C)[C@@H]1CC3)C(C)C | 1.7 | 11.5 |  | > 50 | 47 | 
4 | C=C(CC[C@@H](C)[C@H]1CC=C2C3=C([C@@H](O)[C@H](OC(C)=O)[C@@]21C)[C@@]1(C)C[C@@H](O)[C@H](OC(=O)CN)C(C)(C)[C@@H]1CC3)C(C)C | 18 | > 50 |  | > 50 | > 50 | 
5 | C=C(CC[C@@H](C)[C@H]1CC=C2C3=C([C@@H](O)[C@H](OC(C)=O)[C@@]21C)[C@@]1(C)C[C@@H](OC(=O)CNC(=O)OCC2c4ccccc4-c4ccccc42)[C@H](O)C(C)(C)[C@@H]1CC3)C(C)C | > 50 | > 50 |  | > 50 | > 50 | 
6 | C=C(CC[C@@H](C)[C@H]1CC=C2C3=C([C@@H](O)[C@H](OC(C)=O)[C@@]21C)[C@@]1(C)C[C@@H](OC(=O)CNC(=O)OCC2c4ccccc4-c4ccccc42)[C@H](OC(=O)CNC(=O)OCC2c4ccccc4-c4ccccc42)C(C)(C)[C@@H]1CC3)C(C)C | > 50 | > 50 |  | > 50 | > 50 | 
7 | C=C(CC[C@@H](C)[C@H]1CC=C2C3=C([C@@H](O)[C@H](OC(C)=O)[C@@]21C)[C@@]1(C)C[C@@H](OC(=O)CNC(=O)OC(C)(C)C)[C@H](OC(=O)CNC(=O)OC(C)(C)C)C(C)(C)[C@@H]1CC3)C(C)C | > 50 | > 50 |  | > 50 | > 50 | 
8 | C=C(CC[C@@H](C)[C@H]1CC=C2C3=C([C@@H](O)[C@H](OC(C)=O)[C@@]21C)[C@@]1(C)C[C@@H](O)[C@H](OC(=O)CCC(=O)OC)C(C)(C)[C@@H]1CC3)C(C)C | > 50 | > 50 |  | > 50 | > 50 | 
9 | C=C(CC[C@@H](C)[C@H]1CC=C2C3=C([C@@H](O)[C@H](OC(C)=O)[C@@]21C)[C@@]1(C)C[C@@H](OC(=O)c2ccccc2)[C@H](OC(=O)c2ccccc2)C(C)(C)[C@@H]1CC3)C(C)C | > 69 | > 69 |  | > 50 | > 50 | 
10 | C=C(CC[C@@H](C)[C@H]1CC=C2C3=C([C@@H](O)[C@H](OC(C)=O)[C@@]21C)[C@@]1(C)CC[C@H](OS(=O)(=O)O)C(C)(C)[C@@H]1CC3)C(C)C | 3.1 | 4.8 |  | > 50 | > 50 | 
11 | C=C(CC[C@@H](C)[C@H]1CC=C2C3=C([C@@H](O)[C@H](OC(C)=O)[C@@]21C)[C@@]1(C)C[C@H]2OC(C)(C)O[C@@H]2C(C)(C)[C@@H]1CC3)C(C)C | > 50 | > 50 |  | > 50 | > 50 | 
12 | C=C(CC[C@@H](C)[C@H]1CC=C2C3=C([C@@H](O)[C@H](OC(C)=O)[C@@]21C)[C@@]1(C)C[C@@H](OC(=O)CNC(=O)OC(C)(C)C)[C@H](O)C(C)(C)[C@@H]1CC3)C(C)C | > 50 | > 50 |  | > 50 | > 50 | 
13 | C=C(CC[C@@H](C)[C@H]1CC=C2C3=C(C(=O)[C@H](OC(C)=O)[C@@]21C)[C@@]1(C)C[C@@H](O)[C@H](O)C(C)(C)[C@@H]1CC3)C(C)C | 75 | > 100 |  | > 50 | > 50 | 
14 | C=C(CC[C@@H](C)[C@H]1C[C@H](OC)c2c3c(cc(C)c21)[C@@]1(C)C[C@@H](O)[C@H](O)C(C)(C)[C@@H]1CC3)C(C)C | 50 | > 100 |  | > 50 | > 50 | 
15 | C=C(CC[C@@H](C)[C@H]1C[C@@H](OC)c2c3c(cc(C)c21)[C@@]1(C)C[C@@H](O)[C@H](O)C(C)(C)[C@@H]1CC3)C(C)C | 50 | > 100 |  | > 50 | > 50 | 
16 | C=C(CC[C@@H](C)[C@H]1CC(=O)C2=C3CC[C@H]4C(C)(C)[C@@H](O)[C@H](O)C[C@]4(C)C3=C[C@H](OC(C)=O)[C@@]21C)C(C)C | 25 | 40 |  | > 50 | > 50 | 

Row | Structure (SMILES) | IC50 [1] [µM] | IC50 [2] [µM] | IC95 [3] [µM] | IC50 [4] [µM] | IC50 [5] [µM] | IC50 [6] [µM]
17 | C=C(CC[C@@H](C)[C@H]1CC=C2C3=C([C@@H](O)[C@H](OC(C)=O)[C@@]21C)[C@@]1(C)C[C@@H]2O[C@@H]2C(C)(C)[C@@H]1CC3)C(C)C | > 50 | > 50 |  | > 50 | > 50 | 
18 | COC(=O)C[C@@](C)(O)CC(=O)O[C@@H]1C[C@]2(C)C3=C(CC[C@H]2C(C)(C)C1=O)[C@]1(C)CC[C@H]([C@H](C)CCC(O)C(C)(C)O)[C@@]1(C)CC3 (some centres not stated) | 70 | > 100 |  | > 50 | > 50 | 
19 | CC(=O)O[C@H]1[C@H](O)C2=C(CC[C@H]3C(C)(C)[C@@H](OS(=O)(=O)O)[C@H](OC(=O)CCCCCCCCCCCCCCCO)C[C@]23C)C2=CC[C@H]([C@H](C)CCC3(C(C)(C)O)CO3)[C@]21C (some centres not stated) | 5 | 14 | 6 | > 50 | > 50 | 10
20 | C=C(CC[C@@H](C)[C@H]1CC=C2C3=C([C@@H](O)[C@H](OC(C)=O)[C@@]21C)[C@@]1(C)C[C@@H](OC(=O)CN)[C@H](O)C(C)(C)[C@@H]1CC3)C(C)C | 23 | > 50 |  | > 50 | > 50 | 
21 | C=C(CC[C@@H](C)[C@H]1CC=C2C3=C([C@@H](O)[C@H](OC(C)=O)[C@@]21C)[C@@]1(C)C[C@@H](OCOC)[C@H](O)C(C)(C)[C@@H]1CC3)C(C)C | > 80 | > 80 |  | > 50 | > 50 | 
22 | C=C(CC[C@@H](C)[C@H]1CC=C2C3=C([C@@H](O)[C@H](OC(C)=O)[C@@]21C)[C@@]1(C)C[C@@H](O)[C@H](OCOC)C(C)(C)[C@@H]1CC3)C(C)C | > 80 | > 80 |  | > 50 | > 50 | 
23 | C=C(CC[C@@H](C)[C@H]1CC=C2C3=C([C@@H](O)[C@H](OC(C)=O)[C@@]21C)[C@@]1(C)C[C@@H](OC(=O)CCC(=O)NO)[C@H](O)C(C)(C)[C@@H]1CC3)C(C)C | 8 | > 50 |  | > 50 | > 50 | 
24 | C=C(CC[C@@H](C)[C@H]1CC=C2C3=C([C@@H](O)[C@H](OC(C)=O)[C@@]21C)[C@@]1(C)C[C@@H](O)[C@H](OC(=O)c2ccccc2)C(C)(C)[C@@H]1CC3)C(C)C | > 80 | > 80 |  | > 50 | > 50 | 
25 | C=C(CC[C@@H](C)[C@H]1CC=C2C3=C([C@@H](OC(C)=O)[C@H](OC(C)=O)[C@@]21C)[C@@]1(C)C[C@@H](OC(C)=O)[C@H](OC(C)=O)C(C)(C)[C@@H]1CC3)C(C)C | > 50 | > 50 |  | > 50 | > 50 | 
26 | C=C(CC[C@@H](C)[C@H]1CC=C2C3=C([C@@H](O)[C@H](OC(C)=O)[C@@]21C)[C@@]1(C)C[C@@H](OC(=O)c2ccccc2)[C@H](O)C(C)(C)[C@@H]1CC3)C(C)C | > 80 | > 80 |  | > 50 | > 50 | 
27 | C=C(CC[C@@H](C)[C@H]1CC=C2C3=C([C@@H](O)[C@H](OC(C)=O)[C@@]21C)[C@@]1(C)C[C@@H](OCOC)[C@H](OCOC)C(C)(C)[C@@H]1CC3)C(C)C | > 80 | > 80 |  | > 50 | > 50 | 
28 | C=C(CC[C@@H](C)[C@H]1CC=C2C3=C([C@@H](O)[C@H](O)[C@@]21C)[C@@]1(C)C[C@@H](O)[C@H](O)C(C)(C)[C@@H]1CC3)C(C)C | 48 | > 50 |  | > 50 | > 50 | 
29 | C[C@H](CCC(O)C(C)(C)O)[C@H]1CC[C@@]2(C)C3=C(CC[C@]12C)[C@@]1(C)C[C@@H](OC(=O)CC(C)(O)CC(=O)O)C(=O)C(C)(C)[C@@H]1CC3 (some centres not stated) [CLAVARIC ACID] | 47 | 85 |  | > 50 | > 50 | 
30 | C[C@H](CCC(O)C(C)(C)O)[C@H]1CC[C@@]2(C)C3=C(CC[C@]12C)[C@@]1(C)C[C@@H](O)C(=O)C(C)(C)[C@@H]1CC3 (some centres not stated) [CLAVARINONE] | 68 | > 100 |  | > 50 | > 50 | 
31 | C=C(CC[C@@H](C)[C@H]1CC=C2C3=C([C@@H](O)[C@H](OC(C)=O)[C@@]21C)[C@@]1(C)C[C@@H](O)[C@H](O)C(C)(C)[C@@H]1CC3)C(C)C [INTEGRACIDE B] | 82 | > 100 |  | > 50 | > 50 | 
